SR-BI DiI-HDL act: activators of SR-BI mediated HDL lipid uptake. CHO ldlA[mSR-BI] cells, DiI-HDL uptake fluorescence, 3 h; 100 = double the neutral-control signal. activation, % at 12.5 µM. actives 0.096% (n = 320,000);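 active = mean replicate activation of at least 60% and every replicate at or above 60%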;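 also: 0% = median plate neutral-control signal and 100% = twice that signal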
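Material – SR-BI-overexpressing, LDLR-lacking CHO cells · Medium – BSA-supplemented, HEPES-buffered Ham's F12, pH 7.4 · Doses – single concentration · Times – compound with DiI-HDL co-incubation, 3 h at 37 °C · Measured by – bottom-read fluorescence, 550/595 nm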
PvdQ acylase: blocks Pseudomonas aeruginosa PvdQ acylase activity; purified PvdQ acylase, fluorescence plate reader; inhibition, % at 10 µM; actives 0.063% (n = 340,000); AID 488965; in the data active = inhibition above about 30%, passing the limit was not always enough;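 also: 0% = vehicle neutral wells and 100% = reference inhibitor wells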
XiGFP reactiv: activators of X-chromosome reactivation in mouse fibroblasts; XiGFP mouse fibroblasts, % GFP-positive cells imaging, 3 d; cells co-treated with 5-aza-dC sensitizer; scaled so ellipticine positive control = 100%; activation, % at 7.58 µM; actives 0.055% (n = 360,000); AID 743238;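 active = mean normalized replicate activation at least 10% and every replicate at or above 10%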;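 also: 0% = median of on-plate neutral control wells and 100% = ellipticine 6 µM median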
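assay system = SV40-immortalized XiGFP fibroblast cells, line 68-5-11 | buffer or medium = DMEM plus 5-aza-dC sensitizer | doses = single-point pinned compound dosing | times = 3-day compound exposure, then 15 min fixation at room temperature | benchmarks = positive control ellipticine, 6 µM final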
rRNA inh HTS: inhibits bacterial ribosomal RNA function over humanized ribosomes | E. coli WT GFP vs humanized-ribosome RFP mutants, fluorescence, 24 h; stronger effect = lower value; DMSO median 0, no signal -100 | GFP signal change (wild-type ribosome), % (concentration not given with the values) | actives 1.6% (n = 350,000) | AID 720706;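 active = significant combined selectivity score with lowered wild-type GFP, culture density cut under 30%, mutant RFP and density less affected; inactive = any of these conditions unmet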
SR-BI DiI inh: mouse SR-BI HDL lipid transfer inhibition; ldlA[mSR-BI] CHO cells, DiI-HDL uptake fluorescence, 3 h; inhibition, % at 12.5 µM; actives 0.96% (n = 320,000); AID 488896; Q61009;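 active = mean replicate inhibition of at least 70% and a set share of replicates each scoring 70 or more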;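 also: 0% = median of neutral control wells and 100% = median of positive control wells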
Target sequence (Q61009 whole entry, looked up): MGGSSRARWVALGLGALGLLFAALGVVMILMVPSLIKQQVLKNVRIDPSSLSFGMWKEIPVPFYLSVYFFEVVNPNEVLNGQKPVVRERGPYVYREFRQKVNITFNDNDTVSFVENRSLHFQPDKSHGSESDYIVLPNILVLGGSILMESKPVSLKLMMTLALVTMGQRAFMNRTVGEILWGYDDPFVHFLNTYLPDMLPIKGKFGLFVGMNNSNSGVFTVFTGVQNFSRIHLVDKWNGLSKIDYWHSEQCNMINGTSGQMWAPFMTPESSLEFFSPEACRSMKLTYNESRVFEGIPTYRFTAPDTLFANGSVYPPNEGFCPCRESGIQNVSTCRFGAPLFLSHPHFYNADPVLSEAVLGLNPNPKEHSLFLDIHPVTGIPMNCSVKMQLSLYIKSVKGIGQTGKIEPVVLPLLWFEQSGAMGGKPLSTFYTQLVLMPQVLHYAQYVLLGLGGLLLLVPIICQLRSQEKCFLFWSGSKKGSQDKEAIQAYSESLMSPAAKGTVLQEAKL
dFosB activator: activators of mouse delta FosB homodimer. P13346. purified delta FosB, TAMRA-CDK5 oligo fluorescence polarization; percent of positive-control signal above neutral wells. activation, % at 25 µM. actives 0.99% (n = 340,000). AID 493131;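 active = mean activation above about 17%, with every replicate also reaching it, limit read from the data, passing the limit was not always enough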
The depositor's hits bear a star; nt = no result given. Sampled rows, rich in hits. Any-hit rate of the full collection: about 2.6%.

SMILES | SR-BI DiI-HDL act | PvdQ acylase | XiGFP reactiv | rRNA inh HTS | SR-BI DiI inh | dFosB activator
COc1ccccc1CCNC(=O)Nc1cccc([N+](=O)[O-])c1 | -18 | -10 | 0 | -20* | 18 | -4
Cc1ccc(CN(CC(=O)N/N=C/c2ccccc2[N+](=O)[O-])S(=O)(=O)c2ccc(C)cc2)cc1 | 25 | -9 | nt | nt | -25 | -11
COc1ccc2[nH]c3c(=O)n4c(nc3c2c1)SCCC4 | -1 | -3 | 0 | -28* | 1 | -8
COc1cccc(C2Oc3ccccc3C3CC(c4cccs4)=NN32)c1 (stereo unspecified) | nt | nt | 0 | -29* | nt | nt
O=C(OCc1nc2ccccc2s1)c1ccc(Br)o1 | 5 | 11 | 0 | -41 | -5 | -8
COc1cc(/C=c2\s/c(=C\C(=O)C(C)(C)C)[nH]c2=O)cc(OC)c1OC | -16 | -1 | 0 | -18* | 16 | -5
CCCCCCOc1ccc(/C(C)=N/NC2=NCCN2)cc1[N+](=O)[O-] | -4 | -11 | 0 | -60 | 4 | 55*
COc1ccc(-c2cc3c(=O)n(CC(=O)NCc4cccnc4)ncn3n2)cc1 | -22 | 11 | 0 | 0 | 22 | 3
COc1ccc(N=c2oc3cc(O)ccc3cc2C(=O)Nc2ccccn2)cc1OC | -71 | 3 | 0 | 20 | 71* | -16
CCC(=O)N[C@@H]1C=C[C@@H](CC(=O)NCc2cc(F)cc(F)c2)O[C@H]1CO | nt | nt | 0 | -1 | nt | nt
COc1ccc(-c2oc3ccc(-c4ccc(OC)nc4)cc3c2-c2ccc(OC)cc2)cc1 | -46 | -25 | 0 | 7 | 46 | -4
O=C(NC(=S)Nc1ccc(Br)c(Cl)c1)C1CC1 | -2 | -2 | 0 | -27* | 2 | -8
CC[N+](CC)(CC)CCOc1ccc(/C=C/c2ccccc2)cc1 | -19 | -21 | 1 | -53 | 19 | 5
C[C@@H]1CCCCO[C@@H](CN(C)S(=O)(=O)c2ccccc2)[C@H](C)CN([C@H](C)CO)C(=O)c2cc(NS(C)(=O)=O)ccc2O1 | nt | nt | 0 | -1 | nt | nt
O=C(O)c1ccc(OCC(O)Cn2c3ccccc3c3ccccc32)cc1 (stereo unspecified) | 3 | 0 | 0 | -46* | -3 | -1
Cc1nc(SCC(=O)N2CCN(c3ccccc3)CC2)c2oc3ccccc3c2n1 | nt | -13 | nt | nt | nt | -1
Clc1ccc(C2[C@H]3CN(Cc4ccc(-c5ccccc5)cc4)[C@H](c4ccccc4)C34CC2(c2ccccc2)C4)cn1 (stereo partly specified) | nt | nt | 0 | 6 | nt | nt
CCOC(=O)c1cccc(NC(=O)CCS(=O)(=O)c2cccc3nsnc23)c1 | -23 | -6 | nt | nt | 23 | 3
COCC1CCCCN1C(=O)c1cc(COc2ccc3ncccc3c2)on1 (stereo unspecified) | -6 | -15 | 0 | -1 | 6 | -12
CN(C)c1ccc(C=c2c3ccccc3n3c2cc(-c2ccc(Cl)cc2)[n+]3C)cc1 | 3 | -15 | 0 | -40 | -3 | 50*
C[C@H]1CN([C@@H](C)CO)C(=O)c2c(c3ccccc3n2C)-c2ccccc2CO[C@H]1CN(C)S(=O)(=O)c1ccc([N+](=O)[O-])cc1 | nt | nt | 0 | 1 | nt | nt
O=C(CSc1cccc2cccnc12)N/N=C/c1ccc(O)cc1 | nt | 9 | 0 | -14* | nt | -7
CCOC(=O)/C=C/C(=O)Nc1ccc(S(=O)(=O)Nc2nccs2)cc1 | -73 | -11 | 0 | 4 | 73* | -2
CCc1cc(=O)oc2cc(C)cc(OC(C)C(=O)NC3CCN(Cc4ccccc4)CC3)c12 (stereo unspecified) | -32 | -9 | 0 | -1 | 32 | -16
CCSCCC(NC1=CC(=O)CC(C)(C)C1)C(=O)O (stereo unspecified) | nt | -12 | nt | nt | 2 | 5
SMILES | SR-BI DiI-HDL act | PvdQ acylase | XiGFP reactiv | rRNA inh HTS | SR-BI DiI inh | dFosB activator
CCOC(=O)c1sc2nc(NC(=O)C(C)(C)C)sc2c1C | -8 | -9 | 0 | -20* | 8 | -35
O=C1C=C(c2cc(F)ccc2F)C[C@@H](c2ccc(F)cc2)C1 | -23 | 64* | 0 | -19 | 23 | -12
CC(C)(C)C1CCc2c(sc(NC(=O)CSc3ncn[nH]3)c2C#N)C1 (stereo unspecified) | -21 | -32 | nt | nt | 21 | -8
CC(C)(C)OC(=O)CC[C@@H](C(=O)NCCCCCCCCCCC(=O)N1CCN(C(=O)OC(C)(C)C)CC1)n1cc(CCCCCNC(=O)OC(C)(C)C)nn1 | -51 | 0 | 0 | 9 | 51 | -4
CC(=NN1CC(=O)NC1=O)c1ccc([N+](=O)[O-])o1 | 25 | 11 | 0 | -38* | -25 | 10
O=[N+]([O-])c1ccc(N/N=C/C=C/c2ccco2)cc1 | -35 | -3 | 4 | -40* | 35 | -7
Cc1ccn2cc(-c3cccc(S(=O)(=O)N4CCCCC4)c3)nc2c1 | 4 | -14 | 0 | -44* | -4 | -4
Cc1cccc(NC(=O)C2CCN(S(=O)(=O)c3c(C)nn(C)c3C)CC2)n1 | nt | -6 | 0 | 9 | nt | -10
COc1ccc(CCNC(=O)c2nnn(CC(=O)Nc3ccccc3C)c2N)cc1OC | -46 | 0 | nt | nt | 46 | 16
O=C(NCc1ccco1)C(=O)c1cn(CC(=O)N2CCCC2)c2ccccc12 | -10 | -9 | 0 | 18 | 10 | -7
CCC1=NN(C(=O)c2ccc([N+](=O)[O-])cc2)C(O)(c2ccccc2)C1 (stereo unspecified) | -82 | 10 | 0 | -7 | 82* | -1
Clc1ccc2c(NCc3ccccn3)ccnc2c1 | 7 | 6 | 0 | 21 | -7 | -4
CCOC(=O)c1ccc(COC(=O)c2nonc2N)cc1 | -9 | -2 | nt | nt | 9 | 2
c1coc(-c2nn3c(-c4ccco4)nnc3s2)c1 | 11 | -1 | nt | nt | -11 | -11
O=C(Cc1ccccn1)N[C@H]1CC[C@@H](CCn2cc(-c3ccccc3)nn2)O[C@@H]1CO | nt | nt | 0 | -1 | nt | nt
CCCn1c(=N)n(CC(O)COc2ccc(C)cc2)c2ccccc21 (stereo unspecified) | -23 | -16 | 0 | -26* | 23 | -11
Fc1ccc(C2Nc3cccc4cccc(c34)N2)cc1 | -10 | -6 | 0 | 11 | 10 | 25*
CCOC(=O)c1cnc2ccc(OC)cc2c1NCc1ccccc1 | -17 | -8 | 0 | -36 | 17 | 3
O=C(COc1ccccc1[N+](=O)[O-])Nc1cccc(S(=O)(=O)NC2=NCCCCC2)c1 | -8 | 2 | 0 | -1 | 8 | -1
Cc1noc(NS(=O)(=O)c2ccc(N/C=C\C(=O)c3cccc4ccccc34)cc2)c1C | 8 | 3 | 0 | -21* | -8 | -10
COc1cc(/C=C2\SC(=S)N(C(Cc3ccccc3)C(=O)O)C2=O)ccc1O (stereo unspecified) | nt | 10 | 0 | -54 | nt | 18*
O=C(c1ccco1)N1CCN(C(=S)Nc2cccc([N+](=O)[O-])c2)CC1 | -16 | -16 | 0 | -7 | 16 | -9
O=C(Nc1cccc(Cl)c1)Nc1nc(-c2ccc(Cl)cc2)cs1 | -79 | -2 | nt | nt | 79* | 2
O=C(N/N=C/c1ccccc1OCc1ccccc1)c1cccs1 | -76 | 11 | 0 | nt | 76* | 0
CN(C)S(=O)(=O)c1cccc(NC(=O)c2cccc(S(=O)(=O)N3CCCCCC3)c2)c1 | -77 | 6 | 0 | -15 | 77* | -6

Bioassay records (PubChem BioAssay)
